Assay results from the RNAGym collection of RNA variant scans (doi:10.1101/gad.245936.114).
This sample holds only a part of the variants without activity.

B1: tRNA (parent)
chain: CUCUCGGUAGCCAAGUUGGUUUAAGGCGCAAGACUUUAAUUUAUCACUACGAAAUCUUGAGAUCGGGCGUUCGACUCGCCCCCGGGAGAUUUUUUCCUCGAGCAA

Variants of: B1
Test: nonsense suppression (GFP-seq) (ratio to wild type); higher = more function; SUP4oc tRNA, yeast GFP reporter sort-seq
Summary of the method: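 Yeast carrying genome-integrated SUP4oc tRNA variants from a library with ~3% random mutations were grown in raffinose/galactose medium with 80 mg/L adenine. Each strain also carried a galactose-driven GFP ochre reporter and RFP. Cells were sorted into GFP/RFP bins, and each bin was Illumina-sequenced (phred ≥30). Nonsense suppression (GFPSEQ) is the bin median GFP/RFP, weighted by each variant's estimated cell share per bin, relative to wild-type SUP4oc; variants needed ≥100 reads and ≥30 cells.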
In the case of CUCUCGGUAGCCAAGUUGGUUUAAGGCGCAAGACUUUAAUUUAUCACUACGAAAUCUUGAGAUCGGGCGUUCGACUCGCCGCCGGGAAAUUUUUUCCUCGAGCAA, the nonsense suppression is reported as ≤ 0.026. With CUCUCGGUAGCCUAGUUGGUUUAAGGCGCAAGACUUUAAUUUAUCACUACGAAAUCUUGAGAUCAGGCGUUCGACUCGCCCCCGGGAGAUUUUUUCCUCGAGCAA the nonsense suppression was ≤ 0.026. In the case of CUCUCGGUAGCCAAGCUGGUUUAAGGCGCAAAACUUUAAUUUAUCACUACGAAAUCUUAAGAUCGGGCGUUCGACUCGCCCGCGGGAGAUUUUUUCCUCGAGCAA, the nonsense suppression is reported as ≤ 0.026. In the case of CCCUCGGUAGCCAAGUUCGUUUAAUGCGCAAGACUUUAAUUUAUCACUACGAACUCCUGAUAUCGGGCGGUCGACUCGCCCCCGGGAGAUUUUUUCCUCGAGCAA, the nonsense suppression is reported as ≤ 0.026. In the case of CUCUCGGUUGCCAAGUUGGUUUAAGGCUCAAGACUUUAAUUUAUCACUACGAAAUCUUGAGGUCGGGCGUGCGACUCGCCCCCGGGAGAUUUUUUCCUCGAGCAA, the nonsense suppression is reported as ≤ 0.026. For CUCUCGGUAGCCAAGUUGGUUUAAGGCGCAGGACUUUAAUUUAUCACUACGAAAUCUUGAGAUCGGUCGUUCGGCGCGCCACCGGGAGAUUUUUUCCUCGAGCAA, the nonsense suppression was ≤ 0.026. In the case of CUCUCGGUAGCCUAGUUGGUUUAAGGCGCAAGACUUUAAUUUAUCACUACGAAAUCUUGAGAUCGGGCGUACGACUCGCCCCCGGGAGAUUUUUUCCUCGAGCAA, the nonsense suppression is reported as ≤ 0.026. Variant CUCUCGGUAGCCAAGUUGGUUUAAGGCGCAAGACUUUAAUUUAUCACUACGAAAUCUUGAGAUCGGGCGUUCGACUCGCCCCCGGGACAUUUUUUCCUCGAGCAA has a nonsense suppression of 0.028. For CUCUCGGUAGCCAAGUUGGUUUAAGGCGCAAGACUUUAAUUUAUCACUACGAAAUCAUGAGAUCGGGCGUUCGAAUCGCCCCCGGGAGAUUUUUUCCUCGAGCAA, the nonsense suppression was 0.681. For CUCUCGGUAGCCAAGUUGGUUUAAGGCGCGAGACUUUAAUUUAUCACUACGAAAUCUUCCGAUCGGGCGUUCGACUCGCCCCCGGGAGAUUUUUUCCUCGAGCAA, the nonsense suppression was ≤ 0.026. In the case of CUCCCGGUAGCCAAGUUGGUUUAAGGCGCAAGACUUUAAUUUAUCACUACGAAAUCUUGAGAUCGGGCGUUCGACUCGCCCCCGGGCGAUUUUUUCCUCGAGCAA, the nonsense suppression is reported as 0.197. In the case of CUCUAGGUAGCCAAGUUGCUUUAAGGCGCAAGACUUUAAUUUAUCACUACGAAAUCUUGAGGUCGGGCGUUCGACUCGCCCCCGGGAGAUUUUUUCCUCGAGCAA, the nonsense suppression is reported as ≤ 0.026. For CUCUCGGUAGCCAAGUAGGUUUAAGGCGCAAGACUUUAAUUUAUCACUACGAAACCUUGAGAUCGGGCGUUCGACUCGCCCCCGGGAGAUUUUUUCCUCGAGCAA, the nonsense suppression was 0.176. With CUCUCGAUAGCCAAGUUGGUUUAAUGCGCAAGACUUUAAUUUAUCACUACGAAAUCUUGAGAUCGGGCGUUCGACUCGCCCCCGGGAGAUUUUUUCCUCGAGCAA the nonsense suppression was ≤ 0.026. With CUCUCGGUCGCCCAGUUGGUUUAAGGCGCAAGACUUUAAUUUAUCACUACGAAAUCUUGAGAUCGGGCGUUCGACUCGCCCCCGGGAGAUUUUUUCCUCGAGCAA the nonsense suppression was 1.15. For CUCUCGGUAGCCAAGUUGGUUUAAGGCGCAAGACUUUAAUUUAUCACUACGAAAUCUUGAAAUCGGGCGUUCGACUCGCCCCCGUGAGAUUUUUUCCUCGAGCAA, the nonsense suppression was 0.429. For CUCUCGGUAGCCAAGUUGGUUUAAGGCGCAAAACUUUAAUUUAUCACUACGAAAUCUUGAGGUCGGGCGUGCGACUCACCCCCGAGAGAUUUUUUCCUCGAGCAA, the nonsense suppression was ≤ 0.026. In the case of CUCUCGGUAGCCAAGUUGGUCAAAGGCGCAAGACUUUAAUUUAUCACUACGAAAUCUUGAGAUCGGGCGUUCGACUCGCCCCCGGGAGAUUUUUUCCUCGAGCAA, the nonsense suppression is reported as 1.14. Work on CUCUCGGUAGCCAAGUUGGUUUAAGGCGCGAGACUUUAAUUUAUCACUACGAAAUCUUGAGAUCGGGCGUUCGACUCGCCCCCGAGAGAUUUUUUCCUCGAGCAA yielded a nonsense suppression of 0.793. For CUCUCGGUAGCCAAGUUGGCUUAAGGCGCAAGACUUUAAUUUAUCACUACGAAAUCUUGAGAUCGGGCGUUCGACUCGUCCCCUGGAGAUUUUUUCCUCGAGCAA, the nonsense suppression was ≤ 0.026. For CUCUCGGUAGCCAAGUUGGUUUAAGGCGCAAGACUUUAAUUUAUCACUACGAAAUCUUGAGAUCGGGCGUUCGACUCGCCACCGUGAGAUUUUUUCCUCGAGCAA, the nonsense suppression was ≤ 0.026. In the case of CUCCCGGUAGCCAAGUUGGUUUAAGGCGCAUGACUUUAAUUUAUCACUACGAAAUCGUGAGAUCGGGCGUUCGACUCGCCCCCGGGAUAUUUUUUCCUCGAGCAA, the nonsense suppression is reported as ≤ 0.026. In the case of CUCUCGGUAGCCAAGUUGGUUUAAGGCGCAAGACUUUAAUUUAUCACUACGAAAUCUUGAAAUCGGGCGUUCGAAUCGCCCCCGGGAGAUUUUUUCCUCGAGCAA, the nonsense suppression is reported as 0.842. With CUCUCGGUAGCCAAGUUGGUGUAAGGCGCAAGGUUUUAAUUUAUCACUACGAAAUCUUGAGAUCCGGCGUUCGACUCGCCCCCGGGAGAUUUUUUCCUCGAGCAA the nonsense suppression was ≤ 0.026. In the case of GUCUCGGUGGACAAGUUGGUAUAAGGCGCCAGACUUUAAUUUAUCACUACGAAAUCUUGAGAUCGGGCGUUCGACUCACCCCCGGGAGAUUUUUUCCUCGAGCAA, the nonsense suppression is reported as ≤ 0.026. CUCUCGGUAGCCCAGUUGGUAUAAGGCGCAAGACUUUAAUUUAUCACUACGAAAUCUUGAGAUCGGGCGUUCGACUCGCCCCCGGGAGAUUUUUUCCUCGAGCAA showed a nonsense suppression of 1.19. CUCUCGGUAGCCAAGUUGGUUUAUGGCGCAAGACUUUAAUUUAUCACUACGAAAUCUUGAGAUCGGGCGUUGGACUCGCCCCCGGGAGAUUUUUUCCUCGAGCAA showed a nonsense suppression of 0.03.
